Results from ChEMBL document CHEMBL1153876, “Synthesis of some N-substituted nitroimidazole derivatives as potential antioxidant and antifungal agents” (2009).
Values after ≈ are worked out from the molar mass of the structure shown.

Tests used:
[1] = Antioxidant activity assessed as inhibition of Fe2+-induced lipid peroxidation after 15 to 60 mins by TBARS assay relative to control; assay type: functional; design: concentration or dose not given beside the values
In short: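 Substrate: egg yolk lipoprotein suspension, made by homogenising yolk with an equal volume of phosphate buffer pH 7.4. Compounds were added as 10^-3 mol/mL solution, with 0.7% FeSO4·7H2O to start non-enzymatic peroxidation, at 37 °C. Controls were Fe only and a blank with neither Fe nor compound; tocopheryl acetate was the reference. The supernatant was heated with acidic thiobarbituric acid at 95 °C for 1 h, extracted into n-butanol–pyridine 15:1, and read by optical density.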

[2] = system: Sydowia polyspora; assay: Antifungal activity against Sclerophoma pityophila after 12 days; assay type: functional; settings: for EC50: Sydowia polyspora, 288 h, read-out: ED50 (the source's name)
In short: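 Agar dilution on S. pityophila S 231: nine concentrations in geometric progression, 25 to 5000 ppm, in malt agar (1.5% agar, 4% malt extract), 90 mm dishes, three replicate plates each. Centrally inoculated with 5-mm disc from submargin of 10-day-old culture; 22 ± 1 °C, dark, up to 12 days. Growth rate versus compound-free plates gives ED50/ED100; non-growing inocula transferred to fresh agar to assess viability (LD).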

Row | Compound | Activity [1] | ED100 [2] | LD [2] | EC50 [2]
1 | Cc1ccccc1Nc1nc(C)n(CC(=O)c2ccccc2)c1[N+](=O)[O-] | -354% |  |  | 
2 | Cc1nc(N2CCN(C)CC2)c([N+](=O)[O-])n1CC(=O)c1ccccc1 | 13% |  |  | 
3 | Cc1nc(N2CCCCC2)c([N+](=O)[O-])n1CC(=O)c1ccccc1 | 48.6% | >5000 ppm | <5000 ppm | > 5000 µg/mL
4 | Cc1nc(N2CCCC2)c([N+](=O)[O-])n1CC(=O)c1ccc(Cl)cc1 | 20.8% | >5000 ppm | <5000 ppm | > 5000 µg/mL
5 | Cc1nc(N2CCN(C)CC2)c([N+](=O)[O-])n1CC(=O)c1ccc(Cl)cc1 | 37.1% |  |  | 
6 | Cc1nc(N2CCCC2)c([N+](=O)[O-])n1CC(=O)c1ccccc1 | 45.2% |  |  | 
7 | Cc1ccccc1Nc1ncn(CC(=O)c2ccc(Cl)cc2)c1[N+](=O)[O-] | -35.3% |  |  | 
8 | O=C(Cn1cnc(N2CCCC2)c1[N+](=O)[O-])c1ccccc1 | 44.2% |  |  | 
9 | CN1CCN(c2ncn(CC(O)CCl)c2[N+](=O)[O-])CC1 (configuration not stated) | 39.1% |  |  | 
10 | O=C(Cn1cnc(N2CCOCC2)c1[N+](=O)[O-])c1ccc(Cl)cc1 | 21% |  |  | 
11 | Cc1nc([N+](=O)[O-])c([N+](=O)[O-])n1CC(=O)c1ccccc1 | 26.4% |  |  | 
12 | O=C(Cn1cnc(N2CCOCC2)c1[N+](=O)[O-])c1ccccc1 | 56.3% | <25 ppm | <5000 ppm | < 25 µg/mL
13 | Cc1nc([N+](=O)[O-])c([N+](=O)[O-])n1CC(=O)c1ccc(Cl)cc1 | 57.6% | >5000 ppm | <5000 ppm | 500 µg/mL (≈ 1540 µM)
14 | Cc1nc(N2CCOCC2)c([N+](=O)[O-])n1CC(=O)c1ccc(Cl)cc1 | 30.1% |  |  | 
15 | Cc1nc(N2CCCCC2)c([N+](=O)[O-])n1CC(=O)c1ccc(Cl)cc1 | 36.9% | <25 ppm | <5000 ppm | < 25 µg/mL
16 | O=[N+]([O-])c1c(N2CCOCC2)ncn1CC(O)CCl (configuration not stated) | 51.6% |  |  | 
17 | O=C(Cn1cnc([N+](=O)[O-])c1[N+](=O)[O-])c1ccccc1 | 34.5% |  |  | 
18 | CC(=O)Oc1c(C)c(C)c2c(c1C)CCC(C)(CCC[C@H](C)CCC[C@H](C)CCCC(C)C)O2 (some centres not stated) | 17.8% |  |  | 
19 | CC(=O)Cn1c(C)nc(N2CCOCC2)c1[N+](=O)[O-] | 23.1% |  |  | 
20 | Cc1nc(N2CCOCC2)c([N+](=O)[O-])n1CC(=O)c1ccccc1 | 39.9% |  |  | 
21 | Cc1ccccc1Nc1nc(C)n(CC(=O)c2ccc(Cl)cc2)c1[N+](=O)[O-] | 12.2% |  |  | 
22 | O=C(Cn1cnc([N+](=O)[O-])c1[N+](=O)[O-])c1ccc(Cl)cc1 | 60% | >5000 ppm | <5000 ppm | 1000 µg/mL (≈ 3220 µM)
23 | Cc1ccccc1Nc1ncn(CC(=O)c2ccccc2)c1[N+](=O)[O-] | 1.2% |  |  | 
24 | CC(=O)Cn1c(C)nc(Nc2ccccc2)c1[N+](=O)[O-] | 15.1% |  |  | 
